Reference: ChEMBL document CHEMBL4818995, “Dual nicotinamide phosphoribosyltransferase and epidermal growth factor receptor inhibitors for the treatment of cancer” (Eur J Med Chem, 2021)

Key:
MCF7 = test: Antiproliferative activity against human MCF-7 cells assessed as inhibition of cell growth after 72 hrs by CCK8 assay; conditions: MCF7, 72 h
[1] = biological target: Epidermal growth factor receptor (Homo sapiens, UniProt P00533, L858R); test: Inhibition of N-terminal GST-tagged human recombinant EGFR L858R mutant (668 to 1210 residues) expressed in baculovirus expression system by Z'-LYTE kinase assay
Huh-7 = test: Antiproliferative activity against human Huh-7 cells assessed as inhibition of cell growth after 72 hrs by CCK8 assay; assay type: functional, cell-based
In short: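 Cells kept in RPMI or DMEM with 10% FBS and 1% penicillin/streptomycin, 37 °C, 5% CO2. Plated at 400-800 cells/well, treated with a range of test concentrations or vehicle for 72 h. CCK8 reagent added, absorbance read at 450 nm.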

[2] = biological target: Epidermal growth factor receptor (Homo sapiens, UniProt P00533); test: Inhibition of N-terminal GST-tagged human recombinant EGFR cytoplasmic domain (668 to 1210 residues) expressed in baculovirus expression system by Z'-LYTE kinase assay
[3] = biological target: Epidermal growth factor receptor (Homo sapiens, UniProt P00533, T790M); test: Inhibition of N-terminal GST-tagged human recombinant EGFR T790M mutant (668 to 1210 residues) expressed in baculovirus expression system by Z'-LYTE kinase assay
K562 = test: Antiproliferative activity against human K562 cells assessed as inhibition of cell growth after 72 hrs by CCK8 assay; conditions: K562, 72 h
[4] = biological target: Epidermal growth factor receptor (Homo sapiens, UniProt P00533, L861Q); test: Inhibition of N-terminal GST-tagged human recombinant EGFR L861Q mutant (668 to 1210 residues) expressed in baculovirus expression system by Z'-LYTE kinase assay
NCI-H1975 = test: Antiproliferative activity against human NCI-H1975 cells harboring EGFR L858R/T790M double mutant assessed as inhibition of cell growth; assay type: functional
[5] = Toxicity in BALB/c nude mouse xenografted with human NCI-H1975 cells assessed as changes in body weight at 60 mg/kg, iv administered 5 days a week for 3 weeks; assay type: organism-based; conditions: in vivo, 504 h
In short: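 Female BALB/c nude mice aged 4-6 weeks, H1975 cells (3 × 10^6 in 0.1 ml RPMI-1640) implanted subcutaneously in the right flank. At day 12, tumors ~150 mm3, mice grouped n=6. […] Test agent in 5% ethanol/5% DMSO/10% Cremophor EL/80% saline at 60 mg/kg i.v. five times weekly. Vehicle group received i.v. vehicle. Tumor and body weight recorded daily by caliper; TV = width² × length × 0.5. Mean ± SD, Student's t-test.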

Epidermal growth factor receptor (Homo sapiens, UniProt P00533, L861Q), sequence (P00533 25-1210 L861Q limits assumed): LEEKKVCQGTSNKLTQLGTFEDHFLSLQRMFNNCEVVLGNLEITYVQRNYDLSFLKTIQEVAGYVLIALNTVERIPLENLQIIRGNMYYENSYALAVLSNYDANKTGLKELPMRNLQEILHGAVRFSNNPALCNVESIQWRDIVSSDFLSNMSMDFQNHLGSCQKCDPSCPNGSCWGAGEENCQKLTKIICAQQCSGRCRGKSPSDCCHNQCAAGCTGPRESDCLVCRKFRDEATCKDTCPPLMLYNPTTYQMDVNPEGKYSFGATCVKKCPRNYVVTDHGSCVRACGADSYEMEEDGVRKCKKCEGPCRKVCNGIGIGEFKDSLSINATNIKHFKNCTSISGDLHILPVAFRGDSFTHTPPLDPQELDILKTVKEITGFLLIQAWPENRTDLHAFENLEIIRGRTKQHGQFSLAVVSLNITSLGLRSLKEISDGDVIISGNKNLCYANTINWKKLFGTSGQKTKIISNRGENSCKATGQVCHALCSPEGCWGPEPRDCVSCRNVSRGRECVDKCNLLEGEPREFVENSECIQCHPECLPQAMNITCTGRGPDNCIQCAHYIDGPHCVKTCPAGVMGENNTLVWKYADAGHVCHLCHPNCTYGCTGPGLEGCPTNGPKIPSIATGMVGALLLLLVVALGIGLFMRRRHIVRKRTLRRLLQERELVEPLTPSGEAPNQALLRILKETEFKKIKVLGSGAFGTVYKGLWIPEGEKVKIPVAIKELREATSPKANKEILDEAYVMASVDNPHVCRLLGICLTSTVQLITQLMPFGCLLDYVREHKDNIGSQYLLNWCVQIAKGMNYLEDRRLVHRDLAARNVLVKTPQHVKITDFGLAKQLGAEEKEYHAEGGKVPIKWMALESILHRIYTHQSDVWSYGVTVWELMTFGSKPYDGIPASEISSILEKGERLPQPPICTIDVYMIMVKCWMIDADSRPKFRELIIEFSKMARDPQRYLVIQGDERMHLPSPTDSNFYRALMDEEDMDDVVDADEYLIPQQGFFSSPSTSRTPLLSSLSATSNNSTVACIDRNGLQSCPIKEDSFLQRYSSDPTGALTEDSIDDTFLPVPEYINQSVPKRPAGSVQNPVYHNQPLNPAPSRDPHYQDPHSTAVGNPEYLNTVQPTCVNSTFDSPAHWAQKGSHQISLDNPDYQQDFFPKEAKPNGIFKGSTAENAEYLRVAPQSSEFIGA
Epidermal growth factor receptor (Homo sapiens, UniProt P00533), sequence (P00533 whole entry, the tested form may be a part): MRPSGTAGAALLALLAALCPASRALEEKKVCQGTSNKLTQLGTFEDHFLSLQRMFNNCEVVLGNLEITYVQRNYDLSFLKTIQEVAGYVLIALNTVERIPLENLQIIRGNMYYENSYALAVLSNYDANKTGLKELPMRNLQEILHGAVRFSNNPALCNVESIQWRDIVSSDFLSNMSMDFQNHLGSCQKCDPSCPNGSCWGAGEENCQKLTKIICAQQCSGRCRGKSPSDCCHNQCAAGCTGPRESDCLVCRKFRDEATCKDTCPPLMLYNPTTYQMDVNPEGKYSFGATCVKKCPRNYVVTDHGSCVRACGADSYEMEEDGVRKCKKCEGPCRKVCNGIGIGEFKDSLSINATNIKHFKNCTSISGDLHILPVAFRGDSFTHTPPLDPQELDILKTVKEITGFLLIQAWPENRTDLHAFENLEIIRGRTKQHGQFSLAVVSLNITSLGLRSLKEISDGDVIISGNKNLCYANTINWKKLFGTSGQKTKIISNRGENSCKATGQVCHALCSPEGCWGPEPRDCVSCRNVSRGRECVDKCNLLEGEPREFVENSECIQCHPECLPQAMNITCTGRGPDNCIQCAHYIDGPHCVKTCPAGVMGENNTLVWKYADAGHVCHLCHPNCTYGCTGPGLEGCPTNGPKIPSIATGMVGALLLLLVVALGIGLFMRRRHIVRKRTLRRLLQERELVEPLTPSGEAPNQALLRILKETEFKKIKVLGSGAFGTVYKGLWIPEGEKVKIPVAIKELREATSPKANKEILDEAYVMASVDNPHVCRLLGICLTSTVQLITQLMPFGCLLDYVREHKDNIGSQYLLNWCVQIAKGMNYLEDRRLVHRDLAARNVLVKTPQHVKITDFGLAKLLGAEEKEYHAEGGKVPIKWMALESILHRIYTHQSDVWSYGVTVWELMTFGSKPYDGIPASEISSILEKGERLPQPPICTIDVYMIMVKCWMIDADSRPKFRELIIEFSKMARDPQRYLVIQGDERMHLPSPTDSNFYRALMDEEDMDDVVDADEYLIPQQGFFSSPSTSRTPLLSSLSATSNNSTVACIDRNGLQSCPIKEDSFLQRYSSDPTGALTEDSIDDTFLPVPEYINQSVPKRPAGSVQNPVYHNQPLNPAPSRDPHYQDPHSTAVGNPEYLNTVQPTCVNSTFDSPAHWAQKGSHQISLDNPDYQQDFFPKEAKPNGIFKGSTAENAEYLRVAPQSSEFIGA
Epidermal growth factor receptor (Homo sapiens, UniProt P00533, L858R), sequence (P00533 25-1210 L858R limits assumed): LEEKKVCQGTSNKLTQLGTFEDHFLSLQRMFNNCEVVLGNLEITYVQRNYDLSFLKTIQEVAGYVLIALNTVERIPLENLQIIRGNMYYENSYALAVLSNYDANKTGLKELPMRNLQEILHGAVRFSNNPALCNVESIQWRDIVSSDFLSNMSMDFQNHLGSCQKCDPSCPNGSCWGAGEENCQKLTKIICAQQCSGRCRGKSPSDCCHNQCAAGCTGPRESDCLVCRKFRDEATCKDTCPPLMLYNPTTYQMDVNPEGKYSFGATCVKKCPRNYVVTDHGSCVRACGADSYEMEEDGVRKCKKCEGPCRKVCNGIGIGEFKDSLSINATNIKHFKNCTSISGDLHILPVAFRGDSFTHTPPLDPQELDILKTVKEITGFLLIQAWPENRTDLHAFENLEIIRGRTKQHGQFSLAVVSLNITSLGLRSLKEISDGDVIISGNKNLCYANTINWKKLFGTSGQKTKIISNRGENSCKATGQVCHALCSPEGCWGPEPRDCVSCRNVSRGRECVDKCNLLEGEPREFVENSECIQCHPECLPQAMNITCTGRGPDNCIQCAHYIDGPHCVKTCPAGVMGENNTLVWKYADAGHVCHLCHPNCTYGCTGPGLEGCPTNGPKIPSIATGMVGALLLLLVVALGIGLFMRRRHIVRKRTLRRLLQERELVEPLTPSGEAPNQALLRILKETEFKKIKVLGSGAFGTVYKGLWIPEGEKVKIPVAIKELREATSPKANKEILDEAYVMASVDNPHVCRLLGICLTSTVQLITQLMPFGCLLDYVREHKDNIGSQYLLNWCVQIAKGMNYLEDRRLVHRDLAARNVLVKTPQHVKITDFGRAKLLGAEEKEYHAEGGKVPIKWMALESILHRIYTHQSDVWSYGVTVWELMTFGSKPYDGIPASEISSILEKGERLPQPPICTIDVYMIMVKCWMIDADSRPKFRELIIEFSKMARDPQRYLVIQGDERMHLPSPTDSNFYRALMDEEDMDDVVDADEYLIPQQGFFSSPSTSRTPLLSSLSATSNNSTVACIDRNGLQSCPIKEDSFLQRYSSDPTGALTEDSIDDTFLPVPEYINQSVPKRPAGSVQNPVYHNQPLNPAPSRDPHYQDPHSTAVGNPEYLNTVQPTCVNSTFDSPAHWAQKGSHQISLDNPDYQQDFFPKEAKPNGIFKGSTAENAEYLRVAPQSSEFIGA
Epidermal growth factor receptor (Homo sapiens, UniProt P00533, T790M), sequence (P00533 25-1210 T790M limits assumed): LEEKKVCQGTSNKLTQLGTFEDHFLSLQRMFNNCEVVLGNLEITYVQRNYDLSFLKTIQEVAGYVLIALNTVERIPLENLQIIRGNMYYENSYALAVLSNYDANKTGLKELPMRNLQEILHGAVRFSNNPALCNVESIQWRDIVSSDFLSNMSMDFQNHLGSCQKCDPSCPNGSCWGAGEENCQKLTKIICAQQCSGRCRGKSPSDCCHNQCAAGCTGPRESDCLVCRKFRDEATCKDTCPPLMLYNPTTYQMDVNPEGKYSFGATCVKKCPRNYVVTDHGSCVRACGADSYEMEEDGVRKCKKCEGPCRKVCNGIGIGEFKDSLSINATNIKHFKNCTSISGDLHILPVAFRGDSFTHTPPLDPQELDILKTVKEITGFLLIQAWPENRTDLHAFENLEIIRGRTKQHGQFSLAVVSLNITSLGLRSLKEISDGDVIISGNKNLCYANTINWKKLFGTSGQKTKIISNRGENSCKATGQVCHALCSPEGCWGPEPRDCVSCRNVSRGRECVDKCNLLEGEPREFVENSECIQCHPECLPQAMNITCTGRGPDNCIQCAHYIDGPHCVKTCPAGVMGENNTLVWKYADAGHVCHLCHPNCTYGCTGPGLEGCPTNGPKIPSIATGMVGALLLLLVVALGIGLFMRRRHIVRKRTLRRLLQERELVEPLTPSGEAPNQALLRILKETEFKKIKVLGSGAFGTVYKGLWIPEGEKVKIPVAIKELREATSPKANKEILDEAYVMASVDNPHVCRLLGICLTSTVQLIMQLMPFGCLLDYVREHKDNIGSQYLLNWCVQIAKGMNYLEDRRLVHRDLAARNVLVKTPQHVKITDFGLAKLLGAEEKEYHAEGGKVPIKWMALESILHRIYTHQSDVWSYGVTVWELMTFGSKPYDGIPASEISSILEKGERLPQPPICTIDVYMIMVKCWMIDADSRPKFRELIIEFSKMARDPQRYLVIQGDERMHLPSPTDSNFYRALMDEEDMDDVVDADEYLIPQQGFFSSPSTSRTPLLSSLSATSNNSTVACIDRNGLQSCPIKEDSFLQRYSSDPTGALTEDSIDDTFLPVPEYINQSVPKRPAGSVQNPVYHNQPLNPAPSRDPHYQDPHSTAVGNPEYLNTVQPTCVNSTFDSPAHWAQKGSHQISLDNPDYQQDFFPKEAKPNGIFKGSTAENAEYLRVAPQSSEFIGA

Compound: C#Cc1cccc(Nc2ncnc3cc(OC)c(OCCCCCCCN/C(=N\C#N)Nc4ccncc4)cc23)c1
- GI50 (MCF7): 0.21 nM
- IC50 [1]: 0.46 nM
- GI50 (Huh-7): 1.81 nM
- IC50 [2]: 0.473 nM
- IC50 [3]: 581 nM
- GI50 (K562): 50.9 nM
- IC50 [4]: 0.55 nM

Compound: C#Cc1cccc(Nc2ncnc3cc(OC)c(OCCCCCN/C(=N\C#N)Nc4ccncc4)cc23)c1
- GI50 (MCF7): 0.1 nM
- IC50 [1]: 0.26 nM
- GI50 (Huh-7): 1.64 nM
- GI50 (NCI-H1975): 78.3 nM
- IC50 [2]: 0.23 nM
- IC50 [3]: 153 nM
- GI50 (K562): 38 nM
- IC50 [4]: 0.26 nM
- Activity [5]: Non-Toxic

Compound: C#Cc1cccc(Nc2ncnc3cc(OC)c(OCCCCCCCN/C(=N\C#N)Nc4cccnc4)cc23)c1
- GI50 (MCF7): 0.63 nM
- IC50 [1]: 0.48 nM
- GI50 (Huh-7): 9.94 nM
- IC50 [2]: 0.538 nM
- IC50 [3]: 448 nM
- GI50 (K562): 42.1 nM
- IC50 [4]: 0.49 nM

Compound: C#Cc1cccc(Nc2ncnc3cc(OC)c(OCCCCCCN/C(=N\C#N)Nc4cccnc4)cc23)c1
- GI50 (MCF7): 0.16 nM
- IC50 [1]: 0.38 nM
- IC50 [2]: 0.32 nM
- IC50 [3]: 326 nM
- GI50 (K562): 24.6 nM
- IC50 [4]: 0.38 nM

Compound: CC(=O)O[C@H]1C(=O)[C@@]2(C)[C@H]([C@H](OC(=O)c3ccccc3)[C@]3(O)C[C@H](OC(=O)[C@H](O)[C@@H](NC(=O)c4ccccc4)c4ccccc4)C(C)=C1C3(C)C)[C@]1(OC(C)=O)CO[C@@H]1C[C@@H]2O [PACLITAXEL]
- GI50 (MCF7): 4.85 nM
- GI50 (Huh-7): 7.41 nM
- GI50 (K562): 2.76 nM

Compound: C#Cc1cccc(Nc2ncnc3cc(OC)c(OCCCCCN/C(=N\C#N)Nc4cccnc4)cc23)c1
- GI50 (MCF7): 0.98 nM
- IC50 [1]: 0.41 nM
- GI50 (Huh-7): 62.9 nM
- IC50 [2]: 0.52 nM
- IC50 [3]: 228 nM
- GI50 (K562): 175 nM
- IC50 [4]: 0.46 nM

Compound: C#Cc1cccc(Nc2ncnc3cc(OC)c(OCCCCCCN/C(=N\C#N)Nc4ccncc4)cc23)c1
- GI50 (MCF7): 0.15 nM
- IC50 [1]: 0.32 nM
- GI50 (Huh-7): 1.87 nM
- IC50 [2]: 0.35 nM
- IC50 [3]: 323 nM
- GI50 (K562): 7.47 nM
- IC50 [4]: 0.36 nM
